Test results published in ChEMBL document CHEMBL1124490, “Hybrid molecules: growth inhibition of Leishmania donovani promastigotes by thiosemicarbazones of 3-carboxy-beta-carbolines” (J Med Chem, 1989).

Tests used:
Type in all cases: functional
[1] = tested on: Leishmania donovani; assay: Concentration of compound provoking >99% irreversible after removal of drugs from culture medium inhibition on growth of Leishmania donovani promastigotes
Procedure, shortened: (§1)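 Strain LRC L-52 promastigotes were exposed to compound for 3 days at 26 °C in DMEM/RPMI 1640 (HEPES, pH 7.4) with 10% heat-inactivated FCS. Cells were then centrifuged, washed free of drug and resuspended in fresh medium. They were counted by hemacytometer after 3 more days. The value is the concentration giving >99% irreversible growth inhibition.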

[2] = Concentration of compound provoking 50% inhibition on growth of Leishmania donovani promastigotes; settings: read-out: I50
Procedure, shortened: (§2)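 L. donovani LRC L-52 promastigotes were grown at 26 °C in 45% DMEM plus 45% RPMI 1640 (25 mM HEPES, pH 7.4) with 10% heat-inactivated FCS and antibiotics. Compound was added one day after seeding. Cells were counted by hemacytometer 3 days later, in duplicate flasks at two dilutions each, against untreated cultures. IC50 is the mean of five independent experiments.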

[3] = tested on: Leishmania donovani; assay: Percent inhibition on the biosynthesis of proteins of promastigotes of Leishmania donovani at 5.25 uM concentration
Procedure, shortened: (§3)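 Promastigotes (5 x 10^6 cells/mL) were incubated with or without compound for 4 h, then pulsed for 1 h with a labelled precursor: [methyl-3H]thymidine 2.5 µCi/mL for DNA, [5-3H]uridine 2.5 µCi/mL for RNA, or [4,5-3H]leucine 5 µCi/mL for protein. Cells were washed in cold PBS and fractionated with TCA (cold-soluble pool, hot-soluble nucleic acid, insoluble protein). Protein was measured by Lowry.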

[4] = tested on: Leishmania donovani; assay: Percent inhibition on the biosynthesis of DNA of promastigotes of Leishmania donovani at 3.5 uM concentration; procedure, shortened: as §3
[5] = tested on: Leishmania donovani; assay: Percent inhibition on the biosynthesis of proteins of promastigotes of Leishmania donovani at 3.5 uM concentration; procedure, shortened: as §3
[6] = tested on: Leishmania donovani; assay: Percent inhibition on the biosynthesis of DNA of promastigotes of Leishmania donovani at 17.5 uM concentration; procedure, shortened: as §3
[7] = tested on: Leishmania donovani; assay: Percent inhibition on the growth of the promastigotes of Leishmania donovani at 3.5 uM concentration
[8] = tested on: Leishmania donovani; assay: Percent inhibition on the biosynthesis of RNA of promastigotes of Leishmania donovani at 3.5 uM concentration; procedure, shortened: as §3
[9] = tested on: Leishmania donovani; assay: Percent inhibition on the growth of the promastigotes of Leishmania donovani at 17.5 uM concentration
[10] = tested on: Leishmania donovani; assay: Percent inhibition on the biosynthesis of RNA of promastigotes of Leishmania donovani at 17.5 uM concentration; procedure, shortened: as §3
[11] = tested on: Leishmania donovani; assay: Percent inhibition on the biosynthesis of RNA of promastigotes of Leishmania donovani at 5.25 uM concentration; procedure, shortened: as §3
[12] = tested on: Leishmania donovani; assay: Percent inhibition on the biosynthesis of proteins of promastigotes of Leishmania donovani at 17.5 uM concentration; procedure, shortened: as §3
[13] = tested on: Leishmania donovani; assay: Percent inhibition on the biosynthesis of DNA of promastigotes of Leishmania donovani at 5.25 uM concentration; procedure, shortened: as §3
[14] = tested on: Leishmania donovani; assay: Percent inhibition on the biosynthesis of DNA of promastigotes of Leishmania donovani at 3.7 uM concentration; procedure, shortened: as §3
[15] = tested on: Leishmania donovani; assay: Percent inhibition on the biosynthesis of DNA of promastigotes of Leishmania donovani at 37 uM concentration; procedure, shortened: as §3
[16] = tested on: Leishmania donovani; assay: Percent inhibition on the biosynthesis of RNA of promastigotes of Leishmania donovani at 37 uM concentration; procedure, shortened: as §3
[17] = tested on: Leishmania donovani; assay: Percent inhibition on the growth of the promastigotes of Leishmania donovani at 37 uM concentration
[18] = tested on: Leishmania donovani; assay: Percent inhibition on the biosynthesis of RNA of promastigotes of Leishmania donovani at 3.7 uM concentration; procedure, shortened: as §3
[19] = tested on: Leishmania donovani; assay: Percent inhibition on the biosynthesis of proteins of promastigotes of Leishmania donovani at 3.7 uM concentration; procedure, shortened: as §3
[20] = tested on: Leishmania donovani; assay: Percent inhibition on the biosynthesis of proteins of promastigotes of Leishmania donovani at 37 uM concentration; procedure, shortened: as §3
[21] = tested on: Leishmania donovani; assay: Percent inhibition on the growth of the promastigotes of Leishmania donovani at 3.7 uM concentration
[22] = tested on: Leishmania donovani; assay: Percent inhibition on the growth of the promastigotes of Leishmania donovani at 53 uM concentration
[23] = Concentration of compound provoking 50% inhibition on growth of Leishmania donovani promastigotes multiplication; settings: read-out: I50; procedure, shortened: as §2
[24] = tested on: Leishmania donovani; assay: Concentration of compound provoking >99% irreversible after removal of drugs from culture medium inhibition on growth of Leishmania donovani promastigotes multiplication; procedure, shortened: as §1
[25] = tested on: Leishmania donovani; assay: Percent inhibition on the biosynthesis of RNA of promastigotes of Leishmania donovani at 26.6 uM concentration; procedure, shortened: as §3
[26] = tested on: Leishmania donovani; assay: Percent inhibition on the biosynthesis of RNA of promastigotes of Leishmania donovani at 53 uM concentration; procedure, shortened: as §3
[27] = tested on: Leishmania donovani; assay: Percent inhibition on the biosynthesis of DNA of promastigotes of Leishmania donovani at 53 uM concentration; procedure, shortened: as §3
[28] = tested on: Leishmania donovani; assay: Percent inhibition on the growth of the promastigotes of Leishmania donovani at 26.6 uM concentration
[29] = tested on: Leishmania donovani; assay: Percent inhibition on the biosynthesis of proteins of promastigotes of Leishmania donovani at 26.6 uM concentration; procedure, shortened: as §3
[30] = tested on: Leishmania donovani; assay: Percent inhibition on the biosynthesis of DNA of promastigotes of Leishmania donovani at 26.6 uM concentration; procedure, shortened: as §3
[31] = tested on: Leishmania donovani; assay: Percent inhibition on the biosynthesis of proteins of promastigotes of Leishmania donovani at 53 uM concentration; procedure, shortened: as §3

## CCOC(=O)c1cc2cc(/C=N/N=C(/N)S)[nH]cc-2n1
[1]
  concentration for >99% irreversible growth inhibition: > 75 µM
[2]
  IC50: > 50 µM

## C/C(=N\N=C(\N)S)c1cc2c3ccccc3nc-2c[nH]1
[1]
  concentration for >99% irreversible growth inhibition: 17.5 µM
[3]
  inhibition: 36%
[4]
  inhibition: 0%
[5]
  inhibition: 25%
[2]
  IC50: 2.5 µM
[6]
  inhibition: 99.6%
[7]
  inhibition: 68%
[8]
  inhibition: 36%
[9]
  inhibition: 100%
[10]
  inhibition: 98.7%
[11]
  inhibition: 52%
[12]
  inhibition: 95%
[13]
  inhibition: 0.5%

## N/C(S)=N/N=C/c1cc2c3ccccc3nc-2c[nH]1
[14]
  inhibition: 89%
[1]
  concentration for >99% irreversible growth inhibition: 40 µM
[15]
  inhibition: 99.7%
[16]
  inhibition: 96%
[2]
  IC50: 5 µM
[17]
  inhibition: 90%
[18]
  inhibition: 34%
[19]
  inhibition: 7%
[20]
  inhibition: 81%
[21]
  inhibition: 37%

## N/C(S)=N/N=C/c1ccccn1
[22]
  inhibition: 78%
[23]
  IC50: 29 µM
[24]
  Imax: 67 µM
[25]
  inhibition: 50%
[26]
  inhibition: 53%
[27]
  inhibition: 95%
[28]
  inhibition: 56%
[29]
  inhibition: 20%
[30]
  inhibition: 90%
[31]
  inhibition: 17%

## N=C(N)c1ccc(OCCCCCOc2ccc(C(=N)N)cc2)cc1 [PENTAMIDINE]
[1]
  concentration for >99% irreversible growth inhibition: 1.1 µM
[2]
  IC50: 0.56 µM

## COC(=O)c1cc2c(cn1)[nH]c1ccccc12 [BETA-CCM]
[2]
  IC50: > 50 µM
